According to ChEMBL document CHEMBL1157762, “Sequence inversion and phenylalanine surrogates at the beta-turn enhance the antibiotic activity of gramicidin S” (J Med Chem, 2010):
In brackets after ≈: the same amount, converted by molar mass. Where a SMILES comes first, the peptide text is derived from it.

What was measured:
Listeria monocytogenes = assay: Antibacterial activity against Listeria monocytogenes CECT 4032 after 24 hrs by turbidimetry; assay type: functional; conditions: CECT 4032, 24 h
How it was run: (§1)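 Frozen stocks thawed and grown two days in cation-adjusted Mueller-Hinton II broth at 37 °C. Exponential-phase cells washed twice in PBS pH 7.0 and resuspended in the same broth at 5 × 10^5 CFU/mL. Incubated 24 h at 37 °C with peptide, growth read by turbidity at 600 nm. Two experiments, triplicate samples. MIC50 taken as lowest concentration giving 50% growth inhibition versus untreated control.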

[1] = Therapeutic index, ratio of HC50 for sheep erythrocytes to MIC50 for polymyxin E-resistant Acinetobacter baumannii ATCC 19606
Staphylococcus aureus = assay: Antibacterial activity against Staphylococcus aureus CECT 240 after 24 hrs by turbidimetry; assay type: functional; conditions: CECT 240, 24 h; how it was run: as §1

MIC50 (Staphylococcus aureus) [µM]	Compound	MIC50 (Listeria monocytogenes) [µM]	selectivity ratio [1]
–	CC(C)C[C@@H]1NC(=O)[C@H](CCCN)NC(=O)[C@H](C(C)C)NC(=O)[C@H](C2c3ccccc3-c3ccccc32)NC(=O)[C@H]2CCCN2C(=O)[C@H](CC(C)C)NC(=O)[C@H](CCCN)NC(=O)[C@H](C(C)C)NC(=O)[C@H](C2c3ccccc3-c3ccccc32)NC(=O)[C@H]2CCCN2C1=O (HELM PEPTIDE1{L.[dP].[O=C([C@@H](N[*:1])C1c2ccccc2-c2ccccc21)[*:2]].V.[Orn].L.[dP].[O=C([C@@H](N[*:1])C1c2ccccc2-c2ccccc21)[*:2]].V.[Orn]}$PEPTIDE1,PEPTIDE1,1:R1-10:R2$$$V2.0)	2.2 (≈ 2.84 µg/mL)	0.1
2.4 (≈ 2.8 µg/mL)	CC(C)C[C@@H]1NC(=O)[C@H](CCCN)NC(=O)[C@H](C(C)C)NC(=O)[C@@H]2Cc3ccccc3CN2C(=O)[C@H]2CCCN2C(=O)[C@H](CC(C)C)NC(=O)[C@H](CCCN)NC(=O)[C@H](C(C)C)NC(=O)[C@@H]2Cc3ccccc3CN2C(=O)[C@H]2CCCN2C1=O (HELM PEPTIDE1{L.[dP].[Tic].V.[Orn].L.[dP].[Tic].V.[Orn]}$PEPTIDE1,PEPTIDE1,1:R1-10:R2$$$V2.0)	–	–
